Square brackets hold non-standard residues; d marks the D form. Peptide text beside a SMILES is read from it. 1Nal = N[C@@H](Cc1cccc2ccccc12)C(=O)O; NMeF = CN[C@@H](Cc1ccccc1)C(=O)O; pGlu = O=C1CC[C@@H](C(=O)O)N1; NMeS = CN[C@@H](CO)C(=O)O
Legend:
[1] = Compound was tested in vivo for clearance after iv administration in the rat; assay type: ADME, organism-based
Procedure, shortened: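 Rats received each compound as an iv bolus. Serum levels were measured by RIA using an antibody recognizing the C-terminal Leu-Arg-ProNHEt; one analogue was measured with an anti-[D-Lys6]LHRH antibody instead. Whole-body clearance was calculated as dose divided by the area under the concentration–time curve and expressed in mL/min per kg.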

[2] = Compound was tested in vitro for lumenal concentration in the rat jejunal sac to decrease by 50%.; assay type: ADME
Procedure, shortened: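 Peptides were incubated at 37 °C inside short closed segments of rat jejunum in oxygenated Ringer's buffer, pH 6.8. At set times, segments were removed from the bath and the lumenal contents were assayed for peptide by HPLC. T1/2 is the time, in min, for the lumenal concentration to fall by 50%.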

[3] = Compound was tested in vitro for chymotrypsin degradation; assay type: ADME
Procedure, shortened: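 Each peptide was mixed with chymotrypsin in 30 mM sodium phosphate/100 mM NaCl, pH 6.9 (enzyme at 5 µg/mL in the buffer before mixing, prewarmed to 37 °C) and incubated at 37 °C. Aliquots were taken at set intervals from 0.083 min up to 60 min and quenched in 3:7 acetonitrile/water. Degradation was followed chromatographically, and the half-life is given in min.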

clearance [1] | half-life [2] | half-life [3] | Structure (SMILES)
 | 4 min |  | CCNC(=O)[C@@H]1CCCN1C(=O)[C@H](CCCNC(=N)N)NC(=O)[C@H](CC(C)C)NC(=O)[C@@H](CC(C)C)NC(=O)[C@H](Cc1ccc(O)cc1)NC(=O)[C@H](CO)NC(=O)[C@H](Cc1c[nH]c2ccccc12)NC(=O)[C@H](Cc1c[nH]cn1)NC(=O)[C@@H]1CCC(=O)N1
7.6 mL/min/kg | 4.4 min |  | CCNC(=O)[C@@H]1CCCN1C(=O)[C@H](CCCN=C(N)N)NC(=O)[C@H](CC(C)C)NC(=O)[C@@H](CC(C)C)NC(=O)[C@H](Cc1ccc(O)cc1)NC(=O)[C@H](CO)NC(=O)[C@H](Cc1ccc(Cl)cc1)NC(=O)[C@H](Cc1c[nH]cn1)NC(=O)[C@@H]1CCC(=O)N1
13.3 mL/min/kg | 14.9 min |  | CCNC(=O)[C@@H]1CCCN1C(=O)[C@H](CCCN=C(N)N)NC(=O)[C@H](CC(C)C)NC(=O)[C@@H](CC(C)C)NC(=O)[C@H](Cc1ccc(O)cc1)NC(=O)[C@H](CO)NC(=O)[C@H](Cc1ccc(OC)cc1)NC(=O)[C@H](Cc1c[nH]cn1)NC(=O)[C@@H]1CCC(=O)N1
 | 2.2 min |  | CCNC(=O)[C@@H]1CCCN1C(=O)[C@H](CCCN=C(N)N)NC(=O)[C@H](CC(C)C)NC(=O)[C@@H](CC(C)C)NC(=O)[C@H](Cc1ccc(O)cc1)NC(=O)[C@H](CO)NC(=O)[C@H](Cc1c[nH]c2ccccc12)NC(=O)[C@H](Cc1ccccc1)NC(=O)[C@@H]1CCC(=O)N1 ([pGlu]FWSY[dL]LRP-NHEt)
 | > 90 min |  | CCNC(=O)[C@@H]1CCCN1C(=O)[C@H](CCCN=C(N)N)NC(=O)[C@H](CC(C)C)NC(=O)[C@@H](CC(C)C)NC(=O)[C@H](Cc1ccc(O)cc1)NC(=O)[C@H](CO)N(C)C(=O)[C@H](Cc1c[nH]c2ccccc12)NC(=O)[C@H](Cc1c[nH]cn1)NC(=O)[C@@H]1CCC(=O)N1 ([pGlu]HW[NMeS]Y[dL]LRP-NHEt)
 | 25 min |  | CCNC(=O)[C@@H]1CCCN1C(=O)[C@H](CCCN=C(N)N)NC(=O)[C@H](CC(C)C)NC(=O)[C@@H](CC(C)C)NC(=O)[C@H](Cc1ccc(O)cc1)NC(=O)[C@H](CO)NC(=O)[C@H](Cc1cccc2ccccc12)NC(=O)[C@H](Cc1c[nH]cn1)NC(=O)[C@@H]1CCC(=O)N1 ([pGlu]H[1Nal]SY[dL]LRP-NHEt)

More lines, now with the values behind:

Structure (SMILES) | clearance [1] | half-life [2] | half-life [3]
CCNC(=O)[C@@H]1CCCN1C(=O)[C@H](CCCN=C(N)N)NC(=O)[C@H](CC(C)C)NC(=O)[C@@H](CC(C)C)NC(=O)[C@H](Cc1ccc(O)cc1)NC(=O)[C@H](CO)NC(=O)[C@H](Cc1c[nH]c2ccccc12)NC(=O)[C@H](Cc1c[nH]cn1)NC(=O)CN(C)C(C)=O | 24 mL/min/kg | 60 min | 1 min
CCNC(=O)[C@@H]1CCCN1C(=O)[C@H](CCCN=C(N)N)NC(=O)[C@H](CC(C)C)NC(=O)[C@@H](Cc1c[nH]c2ccccc12)NC(=O)[C@H](Cc1ccc(O)cc1)NC(=O)[C@H](CO)N(C)C(=O)[C@H](Cc1c[nH]c2ccccc12)NC(=O)[C@H](Cc1cnc[nH]1)NC(=O)[C@@H]1CCC(=O)N1 |  | 39.1 min | 
CCNC(=O)[C@@H]1CCCN1C(=O)[C@H](CCCN=C(N)N)NC(=O)[C@H](CC(C)C)NC(=O)[C@@H](Cc1c[nH]c2ccccc12)NC(=O)[C@H](Cc1ccc(O)cc1)NC(=O)[C@H](CO)N(C)C(=O)[C@H](Cc1c[nH]c2ccccc12)NC(=O)[C@H](Cc1c[nH]cn1)NC(=O)CN(C)C(C)=O | 28.3 mL/min/kg | 55 min | > 60 min
CCNC(=O)[C@@H]1CCCN1C(=O)[C@H](CCCN=C(N)N)NC(=O)[C@H](CC(C)C)NC(=O)[C@@H](Cc1c[nH]c2ccccc12)NC(=O)[C@H](Cc1ccc(O)cc1)NC(=O)[C@H](CO)NC(=O)[C@H](Cc1c[nH]c2ccccc12)NC(=O)[C@H](Cc1ccccc1)NC(=O)[C@@H]1CCC(=O)N1 ([pGlu]FWSY[dW]LRP-NHEt) |  | 10.8 min | 
CCNC(=O)[C@@H]1CCCN1C(=O)[C@H](CCCN=C(N)N)NC(=O)[C@H](CC(C)C)NC(=O)[C@@H](Cc1c[nH]c2ccccc12)NC(=O)[C@H](Cc1ccc(O)cc1)NC(=O)[C@H](CO)NC(=O)[C@H](Cc1c[nH]c2ccccc12)NC(=O)[C@H](Cc1ccccc1)N(C)C(=O)[C@@H]1CCC(=O)N1 ([pGlu][NMeF]WSY[dW]LRP-NHEt) | 44.4 mL/min/kg | 44.4 min | 
